What was measured:
Staphylococcus aureus [1] = assay: Antimicrobial activity against Staphylococcus aureus SG511 assessed as inhibition zone at 37 degC for 24 hrs by agar diffusion method; type: functional
Procedure, shortened: (§1)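 Well diffusion: 50 μL of a 1.0 mM solution in DMSO:MeOH (1:9) filled into 9 mm wells cut in Standard I Nutrient Agar or Mueller Hinton II Agar. Plates incubated at 37 °C for 24 h, then growth inhibition zone read in mm. Partially clear zones, or colonies within the zone, recorded as p.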

Escherichia coli [2] = assay: Antimicrobial activity against Escherichia coli SG458 assessed as inhibition zone at 37 degC for 24 hrs by agar diffusion method; type: functional; procedure, shortened: as §1
Micrococcus luteus [3] = assay: Antimicrobial activity against Micrococcus luteus ATCC 10240 assessed as inhibition zone at 37 degC for 24 hrs by agar diffusion method; type: functional; procedure, shortened: as §1
Staphylococcus aureus [4] = assay: Antimicrobial activity against methicillin-resistant Staphylococcus aureus 134/93 assessed as inhibition zone at 37 degC for 24 hrs by agar diffusion method; type: functional
Procedure, shortened: (§2)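 Agar well diffusion. Each 9 mm well in nutrient or Mueller Hinton II agar received 50 μL of a 2.0 mM solution in DMSO:MeOH (1:9). Plates were incubated at 37 °C for 24 h. The inhibition zone diameter was read in mm, including the 9 mm well. A "p" marks a partially clear zone or colonies inside the zone.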

Staphylococcus aureus [5] = assay: Antimicrobial activity against Staphylococcus aureus Efs4 assessed as inhibition zone at 37 degC for 24 hrs by agar diffusion method; type: functional
Procedure, shortened: (§3)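 Each solution at 2.0 mM in DMSO:MeOH (1:9), 50 μL filled into 9 mm agar wells (Standard I Nutrient or Mueller Hinton II Agar). Incubation at 37 °C for 24 h. Inhibition zone diameter measured in mm; a partially clear zone or colonies inside the zone noted as p.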

Staphylococcus aureus [6] = assay: Antimicrobial activity against Staphylococcus aureus Efs1 assessed as inhibition zone at 37 degC for 24 hrs by agar diffusion method; type: functional; procedure, shortened: as §3
Bacillus subtilis [7] = assay: Antimicrobial activity against Bacillus subtilis ATCC 6633 assessed as inhibition zone at 37 degC for 24 hrs by agar diffusion method; type: functional; procedure, shortened: as §1
Mycolicibacterium vaccae [8] = assay: Antimicrobial activity against Mycobacterium vaccae IMET assessed as inhibition zone at 37 degC for 24 hrs by agar diffusion method; type: functional; procedure, shortened: as §1
Pseudomonas aeruginosa [9] = assay: Antimicrobial activity against Pseudomonas aeruginosa K799/61 assessed as partially clear inhibition zone at 37 degC for 24 hrs by agar diffusion method; type: functional; procedure, shortened: as §2
Pseudomonas aeruginosa [10] = assay: Antimicrobial activity against Pseudomonas aeruginosa K799/61 assessed as inhibition zone at 37 degC for 24 hrs by agar diffusion method; type: functional; procedure, shortened: as §3
Pseudomonas aeruginosa [11] = assay: Antimicrobial activity against Pseudomonas aeruginosa K799/WT assessed as faint inhibition zone at 37 degC for 24 hrs by agar diffusion method; type: functional; procedure, shortened: as §3
Enterococcus faecalis [12] = assay: Antimicrobial activity against vancomycin-resistant Enterococcus faecalis 1528 assessed as inhibition zone at 37 degC for 24 hrs by agar diffusion method; type: functional; procedure, shortened: as §2
Bacillus subtilis [13] = assay: Antimicrobial activity against Bacillus subtilis ATCC 6633 assessed as partially clear inhibition zone at 37 degC for 24 hrs by agar diffusion method; type: functional; procedure, shortened: as §1
Pseudomonas aeruginosa [14] = assay: Antimicrobial activity against Pseudomonas aeruginosa K799/61 assessed as faint inhibition zone at 37 degC for 24 hrs by agar diffusion method; type: functional; procedure, shortened: as §2
Pseudomonas aeruginosa [15] = assay: Antimicrobial activity against Pseudomonas aeruginosa K799/WT assessed as partially clear inhibition zone at 37 degC for 24 hrs by agar diffusion method; type: functional; procedure, shortened: as §2
Micrococcus luteus [16] = assay: Antimicrobial activity against Micrococcus luteus ATCC 10240 assessed as partially clear inhibition zone at 37 degC for 24 hrs by agar diffusion method; type: functional
Procedure, shortened: (§4)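 Agar well diffusion. Each 9 mm well in nutrient or Mueller Hinton II agar received 50 μL of a 1.0 mM solution in DMSO:MeOH (1:9). Plates were incubated at 37 °C for 24 h. The inhibition zone diameter was read in mm, including the well. A "p" marks a partially clear zone or colonies inside the zone.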

Pseudomonas aeruginosa [17] = assay: Antimicrobial activity against Pseudomonas aeruginosa K799/61 assessed as inhibition zone at 5 ug/ml at 37 degC for 24 hrs by agar diffusion method; settings: K799/61, 24 h, read-out: IZ
Micrococcus luteus [18] = assay: Antimicrobial activity against Micrococcus luteus ATCC 10240 assessed as inhibition zone at 5 ug/ml at 37 degC for 24 hrs by agar diffusion method; type: functional; settings: ATCC 10240, 24 h, read-out: IZ
Procedure, shortened: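 Agar well diffusion with the control antibiotic dissolved in water at 5 μg/mL. 50 μL was placed in each 9 mm well in nutrient or Mueller Hinton II agar. Plates were incubated at 37 °C for 24 h, and the inhibition zone diameter was read in mm, including the well.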

Enterococcus faecalis [19] = assay: microbe, parasite or virus in culture; settings: Enterococcus faecalis, 1528, 24 h, read-out: IZ
Pseudomonas aeruginosa [20] = assay: Antimicrobial activity against Pseudomonas aeruginosa K799/WT assessed as inhibition zone at 5 ug/ml at 37 degC for 24 hrs by agar diffusion method; settings: read-out: IZ
Staphylococcus aureus [21] = assay: Antimicrobial activity against Staphylococcus aureus Efs4 assessed as inhibition zone at 5 ug/ml at 37 degC for 24 hrs by agar diffusion method; settings: Efs4, 24 h, read-out: IZ
Staphylococcus aureus [22] = assay: Antimicrobial activity against Staphylococcus aureus Efs1 assessed as inhibition zone at 5 ug/ml at 37 degC for 24 hrs by agar diffusion method; settings: Efs1, 24 h, read-out: IZ
Staphylococcus aureus [23] = assay: microbe, parasite or virus in culture; settings: 134/93, 24 h, read-out: IZ
Mycolicibacterium vaccae [24] = assay: Antimicrobial activity against Mycobacterium vaccae IMET assessed as inhibition zone at 5 ug/ml at 37 degC for 24 hrs by agar diffusion method; type: functional; settings: read-out: IZ
Procedure, shortened: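 Ciprofloxacin dissolved in water at 5 μg/mL and filled into 9 mm wells in nutrient or Mueller Hinton II agar. Plates held at 37 °C for 24 h, after which the growth inhibition zone was read in mm.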

Bacillus subtilis [25] = assay: microbe, parasite or virus in culture; settings: ATCC 6633, 24 h, read-out: IZ
Escherichia coli [26] = assay: Antimicrobial activity against Escherichia coli SG458 assessed as inhibition zone at 5 ug/ml at 37 degC for 24 hrs by agar diffusion method; settings: SG458, 24 h, read-out: IZ
Staphylococcus aureus [27] = assay: Antimicrobial activity against Staphylococcus aureus SG511 assessed as inhibition zone at 5 ug/ml at 37 degC for 24 hrs by agar diffusion method; settings: SG511, 24 h, read-out: IZ
Micrococcus luteus [28] = assay: Antimicrobial activity against Micrococcus luteus ATCC 10240 assessed as unclear inhibition zone at 37 degC for 24 hrs by agar diffusion method; type: functional; procedure, shortened: as §4
Staphylococcus aureus [29] = assay: Antimicrobial activity against Staphylococcus aureus Efs1 assessed as partially clear inhibition zone at 37 degC for 24 hrs by agar diffusion method; type: functional; procedure, shortened: as §2
Staphylococcus aureus [30] = assay: Antimicrobial activity against Staphylococcus aureus Efs4 assessed as partially clear inhibition zone at 37 degC for 24 hrs by agar diffusion method; type: functional; procedure, shortened: as §2
Escherichia coli [31] = assay: Antimicrobial activity against Escherichia coli SG458 assessed as partially clear inhibition zone at 37 degC for 24 hrs by agar diffusion method; type: functional; procedure, shortened: as §4
Pseudomonas aeruginosa [32] = assay: Antimicrobial activity against Pseudomonas aeruginosa K799/WT assessed as inhibition zone at 37 degC for 24 hrs by agar diffusion method; type: functional; procedure, shortened: as §3

Structure (SMILES)	inhibition zone (IZ) (Staphylococcus aureus [1]) [mm]	inhibition zone (IZ) (Escherichia coli [2]) [mm]	inhibition zone (IZ) (Micrococcus luteus [3]) [mm]	inhibition zone (IZ) (Staphylococcus aureus [4]) [mm]	inhibition zone (IZ) (Staphylococcus aureus [5]) [mm]	inhibition zone (IZ) (Staphylococcus aureus [6]) [mm]	inhibition zone (IZ) (Bacillus subtilis [7]) [mm]	inhibition zone (IZ) (Mycolicibacterium vaccae [8]) [mm]	inhibition zone (IZ) (Pseudomonas aeruginosa [10]) [mm]	inhibition zone (IZ) (Pseudomonas aeruginosa [11]) [mm]	inhibition zone (IZ) (Enterococcus faecalis [12]) [mm]	inhibition zone (IZ) (Bacillus subtilis [13]) [mm]	inhibition zone (IZ) (Pseudomonas aeruginosa [14]) [mm]	inhibition zone (IZ) (Micrococcus luteus [28]) [mm]	inhibition zone (IZ) (Staphylococcus aureus [30]) [mm]	inhibition zone (IZ) (Escherichia coli [31]) [mm]	further results
CC(=O)OC[C@H]1CN(c2ccc(N3CCN(C(=O)OCC4=C(C(=O)O)N5C(=O)[C@@H](NC(=O)Cc6ccccc6)[C@H]5SC4)CC3)c(F)c2)C(=O)O1	36	33	42	27	31	40	43	44	22	17	26	47	–	–	–	–	inhibition zone (IZ) (Pseudomonas aeruginosa [9]): 31 mm
CC(=O)NC[C@H]1CN(c2ccc(N3CCN(C(=O)OCC4=C(C(=O)O)N5C(=O)[C@@H](NC(=O)Cc6ccccc6)[C@H]5SC4)CC3)c(F)c2)C(=O)O1	34	33	38	17	30	40	42	30	24	20	23	45	33	–	–	–	inhibition zone (IZ) (Pseudomonas aeruginosa [15]): 15 mm; inhibition zone (IZ) (Micrococcus luteus [16]): 42 mm
O=C(O)c1cn(C2CC2)c2cc(N3CCNCC3)c(F)cc2c1=O [CIPROFLOXACIN]	–	–	–	–	–	–	–	–	–	–	–	–	–	–	–	–	zone of inhibition at 5 µg/mL (Pseudomonas aeruginosa [17]): 35 mm; zone of inhibition at 5 µg/mL (Micrococcus luteus [18]): 0 mm; zone of inhibition at 5 µg/mL (Enterococcus faecalis [19]): 15 mm; zone of inhibition at 5 µg/mL (Pseudomonas aeruginosa [20]): 29 mm; zone of inhibition at 5 µg/mL (Staphylococcus aureus [21]): 0 mm; zone of inhibition at 5 µg/mL (Staphylococcus aureus [22]): 0 mm; zone of inhibition at 5 µg/mL (Staphylococcus aureus [23]): 0 mm; zone of inhibition at 5 µg/mL (Mycolicibacterium vaccae [24]): 23 mm; zone of inhibition at 5 µg/mL (Bacillus subtilis [25]): 31 mm; zone of inhibition at 5 µg/mL (Escherichia coli [26]): 34 mm; zone of inhibition at 5 µg/mL (Staphylococcus aureus [27]): 18 mm
CC(=O)OCC1=C(C(=O)O)N2C(=O)[C@@H](NC(=O)Cc3ccccc3)[C@H]2SC1 [CEFALORAM]	39	35	38	13	35	43	46	0	23	11	23	52	–	44	–	–	–
CC(=O)NC[C@H]1CN(c2ccc(N3CCNCC3)c(F)c2)C(=O)O1	18	–	23	25	14	31	26	35	20	18	25	–	30	30	18	14	inhibition zone (IZ) (Pseudomonas aeruginosa [15]): 11 mm; inhibition zone (IZ) (Staphylococcus aureus [29]): 35 mm
CC(=O)OC[C@H]1CN(c2ccc(N3CCNCC3)c(F)c2)C(=O)O1	21	–	–	29	19	31	24	42	16	15	25	26	26	40	23	13	inhibition zone (IZ) (Micrococcus luteus [16]): 31 mm
CC(=O)NC[C@H]1CN(c2ccc(N3CCOCC3)c(F)c2)C(=O)O1 [LINEZOLID]	35	23	38	42	35	34	33	52	–	–	34	37	–	45	39	28	inhibition zone (IZ) (Pseudomonas aeruginosa [32]): 0 mm; inhibition zone (IZ) (Pseudomonas aeruginosa [9]): 10 mm; inhibition zone (IZ) (Staphylococcus aureus [29]): 39 mm

Source: ChEMBL document CHEMBL3217698, “Syntheses and biological evaluation of new cephalosporin-oxazolidinone conjugates” (2010)
